# Measurements pooled from the literature.
# Lines come from different studies, so protocols differ.
# Target: Tyrosine-protein kinase Fes/Fps (FES, Homo sapiens, UniProt P07332)
Structure (SMILES),assay,conditions,remaining binding [%]
FC(F)(F)Oc1cccc(-c2cnc3ccc(-c4ccncc4)nn23)c1,"cell-free assay, competition with immobilised ligand",5 µM,84
C[C@@H]1CCN(c2nccc(-c3cnn4ncccc34)n2)C1,binding,1 µM,100
CS(=O)(=O)N1CCCC(NC(=O)[C@H](CCC2CCCCC2)NC(=O)c2ccc(CNc3ncnc4c3nnn4-c3ccccc3)cc2)C1 (stereo partly shown),"cell-free assay, competition with immobilised ligand",0.1 µM,87
F[C@@H]1CCN(c2nccc(-c3cnn4ncccc34)n2)C1,binding,1 µM,77
CN([C@@H]1CCc2c(CC(=O)O)c3ccccc3n2C1)S(=O)(=O)c1ccc(F)cc1,"cell-free assay, competition with immobilised ligand",1 µM,79
O=C(NCCCN1CCOCC1)c1ccc(Nc2nccc(-c3cc4ccccc4s3)n2)cc1,"binding, competition with immobilised ligand",1 µM,85
CCN1CCN(Cc2ccc(C(=O)Nc3ccc(C)c(Oc4ccc5c(c4)CC(=O)N5)c3)cc2C(F)(F)F)CC1,"binding, competition with immobilised ligand",1 µM,97
CN(C)c1ncc(F)c(-c2cnn3ncccc23)n1,binding,1 µM,87
COc1cnc(Nc2cccc(S(N)(=O)=O)c2)nc1N1CCN(c2ccccc2)CC1,"binding, competition with immobilised ligand",1 µM,100
CC1CCCN1c1nccc(-c2cnn3ncccc23)n1 (stereo not shown),binding,1 µM,100
COc1cc(-c2cn(C3CCc4c(F)cccc4N(CC(F)(F)F)C3=O)nn2)ccc1-n1cnc(C)c1 (stereo not shown),"cell-free assay, competition with immobilised ligand",1 µM,100
CNC(=O)[C@@H]1CC[C@@H](n2c(-c3ccc4cnccc4c3)nc3ccc(C(=O)NCc4cccc(C(N)=O)c4)cc32)C1,"binding, competition with immobilised ligand",1 µM,86
Cn1nc(C(=O)NCc2ccc(C(=O)O)cc2)cc1-c1ccc2[nH]ccc2c1,"cell-free assay, competition with immobilised ligand",0.1 µM,95
C=CC(=O)N1CCC(C(=O)NCC(=O)N2CCN(c3nc(-c4cnc(N)nc4C(F)F)nc(N4CCOCC4)n3)CC2)CC1,"binding, competition with immobilised ligand",1 µM,100
Cc1c(NC(=O)c2cc(C(N)=O)nc3cc(F)ccc23)c(C(F)(F)F)nn1Cc1ccc(C(C)(C)C)cc1,"cell-free assay, competition with immobilised ligand",1 µM,100
Cc1cnn2ncc(-c3ccnc(N(C)C)n3)c2c1,binding,1 µM,93
O=C(c1ccc(Nc2ncc(Cl)c(-c3ccc(Cl)s3)n2)cc1)N1CCC(N2CCCC2)CC1,"binding, competition with immobilised ligand",1 µM,59
N[C@@H]1CCN(c2nccc(-c3cnn4ncccc34)n2)C1,binding,1 µM,100
O=C(c1ccc(Nc2nccc(-c3cc4ccccc4s3)n2)cc1)N1CCC(N2CCCC2)CC1,"binding, competition with immobilised ligand",1 µM,93
O=C(Nc1c[nH]nc1C(=O)NC1CCNCC1)c1cc(F)cc(F)c1,"binding, competition with immobilised ligand",1 µM,100
Cc1nccc(COC(=O)N2C[C@@H]3[C@@H](CNC(=O)c4ccc5[nH]nnc5c4)[C@@H]3C2)n1,"cell-free assay, competition with immobilised ligand",1 µM,99
Nc1ncc2c(n1)-c1c([nH]c3ccc(C#CC4CC4)cc13)CCCC2,"binding, competition with immobilised ligand",1 µM,100
